From ChEMBL document CHEMBL4422684, “Identification of novel lysine demethylase 5-selective inhibitors by inhibitor-based fragment merging strategy” (Bioorg Med Chem, 2019)
Activity calls are given as the source filed them. No cut-off for these calls is given here.

Columns and labels:
[1] = biological target: T1, Lysine-specific demethylase 5A (Homo sapiens, UniProt P29375); assay: Inhibition of human C-terminal FLAG-tagged KDM5A (1 to 1090 residues) expressed in baculovirus infected Sf9 insect cells using H3(1-21)K4(Me3)-GGK(Biotin)/2-OG as substrate measured after 1 hr by Alphalisa assay
T1 sequence (P29375 whole entry, the tested form may be a part): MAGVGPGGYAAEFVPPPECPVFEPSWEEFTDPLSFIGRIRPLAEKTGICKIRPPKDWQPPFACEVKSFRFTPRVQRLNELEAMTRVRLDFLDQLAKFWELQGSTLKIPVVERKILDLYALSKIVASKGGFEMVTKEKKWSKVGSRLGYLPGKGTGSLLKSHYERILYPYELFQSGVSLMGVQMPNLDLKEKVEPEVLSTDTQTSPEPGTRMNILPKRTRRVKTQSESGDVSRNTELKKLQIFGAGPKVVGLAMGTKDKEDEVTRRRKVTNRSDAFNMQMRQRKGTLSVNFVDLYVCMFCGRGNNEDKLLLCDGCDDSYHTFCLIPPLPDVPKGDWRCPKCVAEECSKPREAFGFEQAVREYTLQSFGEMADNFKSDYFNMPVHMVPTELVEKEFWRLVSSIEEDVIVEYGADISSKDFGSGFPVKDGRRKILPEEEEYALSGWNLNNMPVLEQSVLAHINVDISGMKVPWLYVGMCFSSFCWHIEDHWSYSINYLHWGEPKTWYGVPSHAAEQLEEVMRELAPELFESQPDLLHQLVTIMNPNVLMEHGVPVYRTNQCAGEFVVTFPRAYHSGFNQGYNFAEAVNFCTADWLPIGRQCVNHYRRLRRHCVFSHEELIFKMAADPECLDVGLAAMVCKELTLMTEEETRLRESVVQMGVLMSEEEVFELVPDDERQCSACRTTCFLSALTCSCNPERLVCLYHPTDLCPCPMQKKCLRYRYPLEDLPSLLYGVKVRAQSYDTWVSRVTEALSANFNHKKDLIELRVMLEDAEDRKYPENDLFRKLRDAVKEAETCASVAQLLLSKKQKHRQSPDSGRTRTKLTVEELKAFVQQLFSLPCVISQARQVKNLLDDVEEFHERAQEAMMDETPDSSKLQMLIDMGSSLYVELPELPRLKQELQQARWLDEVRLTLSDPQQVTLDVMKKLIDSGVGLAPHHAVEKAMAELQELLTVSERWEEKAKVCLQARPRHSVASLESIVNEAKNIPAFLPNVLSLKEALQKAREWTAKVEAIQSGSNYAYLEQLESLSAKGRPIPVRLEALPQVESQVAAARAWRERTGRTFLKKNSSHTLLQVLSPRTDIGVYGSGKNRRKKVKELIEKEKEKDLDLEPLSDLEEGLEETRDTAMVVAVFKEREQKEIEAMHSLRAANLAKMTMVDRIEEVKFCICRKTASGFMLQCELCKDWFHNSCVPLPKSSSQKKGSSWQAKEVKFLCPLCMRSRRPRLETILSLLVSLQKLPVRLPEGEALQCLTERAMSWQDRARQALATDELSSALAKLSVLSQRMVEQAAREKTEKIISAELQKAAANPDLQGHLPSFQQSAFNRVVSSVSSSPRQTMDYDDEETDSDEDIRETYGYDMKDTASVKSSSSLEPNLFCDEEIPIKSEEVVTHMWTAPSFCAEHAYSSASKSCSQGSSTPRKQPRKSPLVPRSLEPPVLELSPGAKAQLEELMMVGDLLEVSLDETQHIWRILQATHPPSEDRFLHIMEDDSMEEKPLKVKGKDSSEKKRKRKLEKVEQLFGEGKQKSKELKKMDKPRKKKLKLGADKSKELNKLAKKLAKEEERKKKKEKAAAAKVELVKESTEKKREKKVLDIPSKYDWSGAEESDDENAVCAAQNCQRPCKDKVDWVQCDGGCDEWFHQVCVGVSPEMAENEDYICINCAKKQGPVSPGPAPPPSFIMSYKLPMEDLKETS
Procedure, shortened: (§1)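 AlphaLISA demethylase assay in 50 mM HEPES pH 7.5, 0.1% BSA, 0.01% Tween 20 with DMSO. Enzyme and inhibitor combined, then peptide plus 2-OG (50 µM), Fe(II) (5 µM) and ascorbate (100 µM) in the added mix; 1 h at room temperature with shaking.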

[2] = biological target: Lysine-specific demethylase 5C (Homo sapiens, UniProt P41229); assay: Inhibition of full-length human N-terminal FLAG/His-tagged KDM5C (2 to 1560 residues) expressed in baculovirus infected Sf9 insect cells using H3(1-21)K4(Me3)-GGK(Biotin)/2-OG as substrate measured after 1 hr by Alphalisa assay; procedure, shortened: as §1
Sequence of Lysine-specific demethylase 5C (P41229 whole entry, the tested form may be a part): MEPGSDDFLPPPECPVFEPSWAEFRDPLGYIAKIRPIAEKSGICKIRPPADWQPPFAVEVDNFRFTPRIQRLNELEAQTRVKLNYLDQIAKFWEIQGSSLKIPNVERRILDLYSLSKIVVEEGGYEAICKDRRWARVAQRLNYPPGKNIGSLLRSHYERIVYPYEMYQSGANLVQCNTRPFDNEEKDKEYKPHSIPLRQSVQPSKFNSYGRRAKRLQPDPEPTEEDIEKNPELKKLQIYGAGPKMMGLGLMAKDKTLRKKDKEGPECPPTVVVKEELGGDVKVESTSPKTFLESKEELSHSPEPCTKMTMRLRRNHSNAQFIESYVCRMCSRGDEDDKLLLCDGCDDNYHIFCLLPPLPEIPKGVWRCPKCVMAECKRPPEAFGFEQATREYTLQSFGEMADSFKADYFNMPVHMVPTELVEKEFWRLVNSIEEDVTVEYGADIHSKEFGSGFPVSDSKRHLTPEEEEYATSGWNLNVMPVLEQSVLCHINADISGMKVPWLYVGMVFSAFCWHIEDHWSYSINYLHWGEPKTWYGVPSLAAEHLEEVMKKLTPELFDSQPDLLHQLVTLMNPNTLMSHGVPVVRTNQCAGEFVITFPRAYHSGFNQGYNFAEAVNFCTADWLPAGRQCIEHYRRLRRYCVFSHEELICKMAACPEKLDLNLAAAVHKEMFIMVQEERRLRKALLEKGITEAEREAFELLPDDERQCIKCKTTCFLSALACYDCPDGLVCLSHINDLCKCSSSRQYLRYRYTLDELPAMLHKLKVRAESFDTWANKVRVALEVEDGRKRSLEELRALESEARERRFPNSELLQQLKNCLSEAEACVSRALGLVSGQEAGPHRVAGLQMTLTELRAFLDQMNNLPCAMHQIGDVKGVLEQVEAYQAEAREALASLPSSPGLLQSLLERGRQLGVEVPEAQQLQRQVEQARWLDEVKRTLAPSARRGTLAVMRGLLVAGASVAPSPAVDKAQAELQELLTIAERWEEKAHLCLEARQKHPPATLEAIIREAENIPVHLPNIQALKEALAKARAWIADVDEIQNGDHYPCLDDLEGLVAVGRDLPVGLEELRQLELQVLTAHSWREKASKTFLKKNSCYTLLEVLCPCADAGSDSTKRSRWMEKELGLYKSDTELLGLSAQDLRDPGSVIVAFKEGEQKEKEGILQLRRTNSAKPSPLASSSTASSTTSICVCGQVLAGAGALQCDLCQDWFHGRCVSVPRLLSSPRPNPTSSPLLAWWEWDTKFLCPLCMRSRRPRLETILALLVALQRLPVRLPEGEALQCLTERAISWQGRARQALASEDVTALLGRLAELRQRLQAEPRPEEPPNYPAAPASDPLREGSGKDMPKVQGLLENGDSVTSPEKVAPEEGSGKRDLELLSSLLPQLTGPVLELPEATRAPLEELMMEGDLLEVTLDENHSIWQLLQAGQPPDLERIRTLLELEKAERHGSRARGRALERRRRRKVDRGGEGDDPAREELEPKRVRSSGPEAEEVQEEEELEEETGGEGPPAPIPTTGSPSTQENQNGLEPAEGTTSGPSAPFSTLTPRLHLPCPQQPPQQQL

[3] = biological target: T2, Lysine-specific demethylase 2A (Homo sapiens) (UniProt Q9Y2K7); assay: Inhibition of human N-terminal FLAG/Avi-tagged KDM2A (2 to 700 residues) expressed in baculovirus infected Sf9 insect cells at 50 uM using H3(21-44)-K36(Me2)-GK(Biotin)/2-OG as substrate measured after 1 hr by Alphalisa assay relative to control; procedure, shortened: as §1
T2 sequence (whole entry): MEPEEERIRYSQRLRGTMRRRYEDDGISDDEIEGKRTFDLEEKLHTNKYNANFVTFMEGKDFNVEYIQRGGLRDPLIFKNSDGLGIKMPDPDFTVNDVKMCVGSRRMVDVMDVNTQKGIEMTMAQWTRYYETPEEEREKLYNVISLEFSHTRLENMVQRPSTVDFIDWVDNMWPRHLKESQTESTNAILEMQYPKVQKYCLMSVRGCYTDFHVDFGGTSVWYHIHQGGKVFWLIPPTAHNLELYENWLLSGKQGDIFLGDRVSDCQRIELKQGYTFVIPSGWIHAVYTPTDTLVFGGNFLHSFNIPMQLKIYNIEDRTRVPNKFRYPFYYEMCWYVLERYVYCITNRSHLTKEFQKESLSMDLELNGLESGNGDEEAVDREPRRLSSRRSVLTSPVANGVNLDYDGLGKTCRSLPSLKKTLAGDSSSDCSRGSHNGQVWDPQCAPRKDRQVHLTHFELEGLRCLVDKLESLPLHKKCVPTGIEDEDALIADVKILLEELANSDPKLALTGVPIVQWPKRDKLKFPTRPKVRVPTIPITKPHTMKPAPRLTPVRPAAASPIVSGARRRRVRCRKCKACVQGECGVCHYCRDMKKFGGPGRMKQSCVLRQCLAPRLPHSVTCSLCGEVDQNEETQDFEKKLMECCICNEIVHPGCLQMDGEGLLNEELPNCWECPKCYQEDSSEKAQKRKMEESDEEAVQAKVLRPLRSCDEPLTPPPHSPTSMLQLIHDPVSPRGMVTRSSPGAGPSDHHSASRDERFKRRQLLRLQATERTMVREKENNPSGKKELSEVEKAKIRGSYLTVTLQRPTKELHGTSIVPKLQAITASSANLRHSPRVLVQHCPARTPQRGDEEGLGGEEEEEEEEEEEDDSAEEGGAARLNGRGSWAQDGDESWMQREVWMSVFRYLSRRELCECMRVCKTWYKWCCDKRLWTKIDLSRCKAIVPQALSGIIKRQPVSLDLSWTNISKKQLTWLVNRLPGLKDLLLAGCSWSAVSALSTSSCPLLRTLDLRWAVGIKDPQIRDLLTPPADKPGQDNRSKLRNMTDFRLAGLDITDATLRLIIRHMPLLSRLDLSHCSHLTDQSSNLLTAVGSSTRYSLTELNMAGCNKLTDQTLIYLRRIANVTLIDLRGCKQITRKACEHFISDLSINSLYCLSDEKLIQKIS

[4] = biological target: Lysine-specific demethylase 6B (Homo sapiens, UniProt O15054); assay: Inhibition of human C-terminal FLAG-tagged KDM6B (1043 to end residues) expressed in baculovirus infected Sf9 insect cells at 50 uM using H3(21-44)-K27(Me3)-GK(Biotin)/2-OG as substrate measured after 1 hr by Alphalisa assay relative to control; procedure, shortened: as §1
[5] = tested on: A549; assay: Growth inhibition of human A549 cells after 72 hrs by Alamar blue staining based fluorescence assay; assay type: functional; conditions: A549, 72 h
Procedure, shortened: (§2)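 A549 or MDA-MB-231 cells seeded at 2 × 10^3 per well, left 24 h at 37 °C, then given compounds in medium for 72 h at 37 °C, 5% CO2. AlamarBlue added for a further 3 h at 37 °C; fluorescence read at ex 540/em 590 nm and % growth calculated from it. A549 in RPMI1640/10% FBS; MDA-MB-231 in L-15 with 2 mM glutamine/10% FBS.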

[6] = tested on: A549; assay: Growth inhibition of human A549 cells at 50 uM after 72 hrs by Alamar blue staining based fluorescence assay; assay type: functional, cell-based; procedure, shortened: as §2
[7] = tested on: MDA-MB-231; assay: Growth inhibition of human MDA-MB-231 cells at 50 uM after 72 hrs by Alamar blue staining based fluorescence assay; assay type: functional, cell-based; procedure, shortened: as §2
[8] = biological target: Lysine-specific demethylase 5B (Homo sapiens, UniProt Q9UGL1); assay: Inhibition of human N-terminal FLAG/His-tagged KDM5B (2 to 751 residues) expressed in baculovirus infected Sf9 insect cells using H3(1-21)K4(Me3)-GGK(Biotin)/2-OG as substrate measured after 1 hr by Alphalisa assay; procedure, shortened: as §1
Sequence of Lysine-specific demethylase 5B (Q9UGL1 whole entry, the tested form may be a part): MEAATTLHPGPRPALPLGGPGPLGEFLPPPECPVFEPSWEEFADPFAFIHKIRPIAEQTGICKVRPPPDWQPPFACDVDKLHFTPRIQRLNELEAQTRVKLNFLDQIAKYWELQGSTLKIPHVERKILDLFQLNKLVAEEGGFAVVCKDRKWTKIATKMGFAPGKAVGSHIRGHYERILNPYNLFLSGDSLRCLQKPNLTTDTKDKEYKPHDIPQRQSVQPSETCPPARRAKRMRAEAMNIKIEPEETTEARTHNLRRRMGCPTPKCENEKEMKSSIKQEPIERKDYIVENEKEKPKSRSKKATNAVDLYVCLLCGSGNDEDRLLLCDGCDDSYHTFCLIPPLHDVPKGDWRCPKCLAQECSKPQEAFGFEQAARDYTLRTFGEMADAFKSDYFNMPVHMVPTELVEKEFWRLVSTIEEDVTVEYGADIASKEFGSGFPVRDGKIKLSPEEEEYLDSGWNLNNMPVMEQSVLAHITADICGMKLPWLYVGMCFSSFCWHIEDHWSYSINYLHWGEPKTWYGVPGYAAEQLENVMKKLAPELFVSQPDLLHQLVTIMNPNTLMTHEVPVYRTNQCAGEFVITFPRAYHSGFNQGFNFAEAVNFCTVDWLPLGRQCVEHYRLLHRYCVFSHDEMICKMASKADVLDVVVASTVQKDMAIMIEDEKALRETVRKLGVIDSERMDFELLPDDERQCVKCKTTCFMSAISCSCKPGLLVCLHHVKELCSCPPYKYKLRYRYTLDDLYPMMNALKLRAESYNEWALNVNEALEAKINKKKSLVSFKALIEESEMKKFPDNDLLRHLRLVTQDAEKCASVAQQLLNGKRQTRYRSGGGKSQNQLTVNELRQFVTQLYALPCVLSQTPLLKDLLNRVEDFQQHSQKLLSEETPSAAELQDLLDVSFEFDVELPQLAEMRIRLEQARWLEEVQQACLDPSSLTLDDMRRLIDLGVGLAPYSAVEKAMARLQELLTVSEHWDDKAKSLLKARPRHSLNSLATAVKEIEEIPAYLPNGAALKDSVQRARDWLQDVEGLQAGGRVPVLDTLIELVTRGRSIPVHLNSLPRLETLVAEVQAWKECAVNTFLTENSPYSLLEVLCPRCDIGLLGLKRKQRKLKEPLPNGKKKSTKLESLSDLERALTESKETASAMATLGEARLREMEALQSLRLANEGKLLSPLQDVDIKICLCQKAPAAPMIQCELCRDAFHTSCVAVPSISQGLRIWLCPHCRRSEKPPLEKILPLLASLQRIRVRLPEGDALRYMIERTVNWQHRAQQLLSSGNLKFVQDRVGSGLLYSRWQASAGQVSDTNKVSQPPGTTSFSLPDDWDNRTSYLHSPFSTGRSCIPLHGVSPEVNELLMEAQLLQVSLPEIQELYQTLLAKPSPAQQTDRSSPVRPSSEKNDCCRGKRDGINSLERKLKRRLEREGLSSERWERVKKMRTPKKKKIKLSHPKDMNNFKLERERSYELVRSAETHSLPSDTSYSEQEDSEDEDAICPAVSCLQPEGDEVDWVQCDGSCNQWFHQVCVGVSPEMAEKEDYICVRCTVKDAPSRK

[9] = biological target: T1, Lysine-specific demethylase 5A; assay: Inhibition of human C-terminal FLAG-tagged KDM5A (1 to 1090 residues) expressed in baculovirus infected Sf9 insect cells at 1 uM using H3(1-21)K4(Me3)-GGK(Biotin)/2-OG as substrate measured after 1 hr by Alphalisa assay relative to control; procedure, shortened: as §1

IC50 [1] [nM]	IC50 [2] [nM]	inhibition [3] [%]	inhibition [4] [%]	GI50 [5] [nM]	IC50 [8] [nM]	inhibition [9] [%]	SMILES	growth inhibition (GI) [6]	growth inhibition (GI) [7]
4.37	6.24	38.4	22.7	29600	1.34		CCCCCCN(C)CCc1ccc(-c2[nH]c3c(C#N)cnn3c(=O)c2C(C)C)cc1	Active	Active
2700	28900	51.7	17.8		9240	30.8	CCCCCN(C)CCCCC(=O)N(O)CCC(=O)O		
	3010	25.7		> 50000	337	68.9	CC(C)c1c(-c2ccccc2)[nH]c2c(C#N)cnn2c1=O	inactive	Active
22.7	5.84	13.4	29.1	40000	51.1	97.9	CCCCCCN(C)Cc1ccc(-c2[nH]c3c(C#N)cnn3c(=O)c2C(C)C)cc1	Active	Active
